Paper PMC11362645 (International Journal for Parasitology: Parasites and …, 2024)
Marks after values point to notes of the source that are not given here.

Assays:
[1] = tested on: Madin-Darby bovine kidney (MDBK) cells; experiment: In vitro MTT cytotoxicity assay on MDBK cells; format: cell-based; settings: MDBK cells; for Average cell viability (%) / Concentration that significantly reduced the viability of MDBK cells: 24 h, MTT; for Maximum non-toxic concentration: highest concentration with no significant effect on cell viability
Outline: (§1)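 MDBK cells (NBL-1) were kept in MEM with 10% FBS and penicillin/streptomycin at 37 °C, 5% CO2, and passaged with Accutase at ~70% confluence. Cells were seeded at 2×10^4/well and grown 24 h. Test compound was added at final 0.1, 1, 10, 50 or 100 μM, with a DMSO solvent control, for 24 h. MTT was added for 2 h, formazan dissolved in 99% isopropanol, and A562 read. Viability = compound/DMSO ×100. Maximum non-toxic concentration = highest concentration with no significant viability effect. Three repeats.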

[2] = In vitro MTT cytotoxicity assay on MDBK cells; format: cell-based, bovine; settings: bovine, MDBK cells (NBL-1 strain)
Outline: as §1

E. tenella sporozoites = experiment: In vitro viability assay for E. tenella sporozoites; format: cell-based, Eimeria tenella; settings: for Sporozoite viability: 24 h, DMSO-treated group = 100%; for Potency of anti-parasitical effect against Eimeria parasites (category by IC50): criteria of Isah et al., 2016: high, moderate, low/no potency
Outline: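 E. tenella OPU strain oocysts were sporulated in ~0.1% potassium dichromate at 28 °C and hypochlorite-treated. Sporocysts were excysted for 1–2 h at 41 °C in HBSS with 1% taurodeoxycholic acid and 0.25% trypsin. Sporozoites at 5×10^6/ml in phenol-red-free RPMI 1640 with antibiotics got test compound (screen 100 μM; IC50 range 1–100 μM) for 24 h at 37 °C, 5% CO2. Cell Count Reagent SF was then added for 3 h. Viability was expressed relative to DMSO = 100%.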

[3] = commercially available pure compounds at 100 μM

Compound | Average cell viability (%) ([1]; 0.1 μM) | Average cell viability (%) ([1]; 1 μM) | Average cell viability (%) ([1]; 10 μM) | Average cell viability (%) ([1]; 50 μM) | Average cell viability (%) ([1]; 100 μM) | Maximum non-toxic concentration [1] | viability at 24 h, 0.1 µM [2] | viability at 24 h, 1 µM [2] | viability at 24 h, 10 µM [2] | viability at 24 h, 50 µM [2] | viability at 24 h, 100 µM [2] | Sporozoite viability (E. tenella sporozoites; natural components at 100 μM) | Concentration that significantly reduced the viability of MDBK cells [1] | Potency of anti-parasitical effect against Eimeria parasites (category by IC50) (E. tenella sporozoites) | Sporozoite viability (E. tenella sporozoites; [3])
COc1cc(CCc2ccccc2O)cc(OC)c1O [Component A-2, 4,2′-Dihydroxy-3,5-dimethoxydihydrostilbene] | 98.7% | 105.9% | 107.0% | 103.4% | 107.3% | 100 µM |  |  |  |  |  |  |  |  | 
Oc1cc(O)c2c(c1)O[C@H](c1ccc(O)c(O)c1)[C@H](O)C2 [Component A-3, Epicatechin] |  |  |  |  |  | 100 µM | 103% | 91% | 92.3% | 109% | 108% |  |  |  | 
O=c1c(O[C@@H]2O[C@H](CO)[C@@H](O)[C@H](O)[C@H]2O)c(-c2ccc(O)c(O)c2)oc2cc(O)cc(O)c12 [Component A-4, Isoquercitrin] |  |  |  |  |  | 100 µM | 98% | 110% | 104% | 109% | 104% |  |  |  | 
Oc1cc(O)cc(/C=C/c2ccccc2)c1 [Component A-5, Pinosylvin] |  |  |  |  |  | 100 µM | 103% | 102% | 103% | 110% | 106% |  |  |  | 
C[C@H]1[C@H](C)CC[C@]2(CO)CC[C@]3(C)C(=CC[C@@H]4[C@@]5(C)CC[C@H](O)C(C)(C)[C@@H]5CC[C@]43C)[C@H]12 [Component B-1, Uvaol] |  |  |  |  |  | 10 µM | 95.6% | 99.9% | 110% | 55.9% | 36.2% |  |  |  | 
CC1(C)CC[C@]2(C)CC[C@]3(C)C(=CC[C@@H]4[C@@]5(C)CC[C@H](O)C(C)(C)[C@@H]5CC[C@]43C)[C@@H]2C1 [Component C-1, β-Amyrin] |  |  |  |  |  | 100 µM | 78.1% | 82.6% | 88.6% | 87.7% | 82.4% | no significant effect |  |  | 
COc1ccc(-c2cc(=O)c3c(O)c(C)c(OC)cc3o2)cc1 [Component C-2, 8-Demethyleucalyptin] | 97.8% | 92.5% | 98.7% | 85.2* % | 80.8* % | 10 µM |  |  |  |  |  |  |  |  | 
CC1(C)CC[C@]2(C(=O)O)CC[C@]3(C)C(=CC[C@@H]4[C@@]5(C)CC[C@H](O)C(C)(C)[C@@H]5CC[C@]43C)[C@@H]2C1 [Component C-5, Oleanolic acid] |  |  |  |  |  | 50 µM | 99.9% | 99.2% | 102% | 105% | 16.2% |  | 100 µM | high potency | 
O=C(CCc1ccc(O)cc1)c1c(O)cc(O[C@@H]2O[C@H](CO)[C@@H](O)[C@H](O)[C@H]2O)cc1O [Component C-6, Trilobatin] | 89.1% | 90.7% | 91.4% | 92.9% | 93.6% | 100 µM |  |  |  |  |  |  |  |  | 
O=C(CCc1ccc(O)cc1)c1c(O)cc(O)cc1O[C@@H]1O[C@H](CO)[C@@H](O)[C@H](O)[C@H]1O [Component C-7, Phlorhizin] | 87.9% | 90.9% | 98.2% | 95.8% | 107.4% | 100 µM |  |  |  |  |  |  |  |  | 
O=C1C[C@@H](c2ccc(O)cc2)Oc2cc(O)cc(O)c21 [Component D-1, Naringenin] |  |  |  |  |  | 100 µM | 92.2% | 97.3% | 99.3% | 109% | 107% |  |  |  | 
C[C@H]1[C@H](C)CC[C@]2(C(=O)O)CC[C@]3(C)C(=CC[C@@H]4[C@@]5(C)CC[C@H](O)C(C)(C)[C@@H]5CC[C@]43C)[C@H]12 [Component D-3, Ursolic acid] |  |  |  |  |  | 10 µM | 92.9% | 86.4% | 105% | -13.1% | -14.2% |  |  | low/no potency | 
Oc1cc(O)c2c(c1)O[C@H](c1cc(O)c(O)c(O)c1)[C@@H](O)C2 [Component F-1, Gallocatechin] |  |  |  |  |  | 100 µM | 80.8% | 81.4% | 93.9% | 92.6% | 85.2% |  |  |  | 
COC1OC(CO)C(O)C(O)C1O (stereo not drawn) [Component F-2, β-Methylglucoside] | 99.2% | 102.1% | 104.6% | 102.0% | 104.9% | 100 µM |  |  |  |  |  |  |  |  | 
O=c1c(O[C@@H]2O[C@@H](CO)[C@H](O)[C@H]2O)c(-c2ccc(O)c(O)c2)oc2cc(O)cc(O)c12 [Component G-1, Avicularin] |  |  |  |  |  | 100 µM | 94.6% | 96.9% | 88.5% | 104% | 89.5% |  |  |  | 
COc1cc(C)cc(O)c1 [Component H-1, 3-Methoxy-5-methylphenol] |  |  |  |  |  | 100 µM | 106% | 109% | 106% | 113% | 112% |  |  |  | 
Cc1cc(O)cc(O)c1 [Component H-2, 5-Methylbenzene-1,3-diol] |  |  |  |  |  | 100 µM | 92% | 95.3% | 94.8% | 93.4% | 93.3% |  |  |  | 
C[C@@H]1O[C@@H](O[C@H]2[C@H](O)[C@@H](O)[C@H](OC[C@H]3O[C@@H](OC(=O)[C@]45CCC(C)(C)C[C@H]4C4=CC[C@@H]6[C@@]7(C)CC[C@H](O[C@@H]8OC[C@H](O)[C@H](O)[C@H]8O[C@@H]8O[C@H](CO)[C@@H](O)[C@H](O)[C@H]8O)[C@@](C)(CO)[C@@H]7CC[C@@]6(C)[C@]4(C)CC5)[C@H](O)[C@@H](O)[C@@H]3O)O[C@@H]2CO)[C@H](O)[C@H](O)[C@H]1O [Component I-1, Cauloside G] | 100.7% | 103.3% | 103.7% | 97.0% | 89.4% | 100 µM |  |  |  |  |  |  |  |  | 
OC[C@H]1O[C@@H](Oc2ccc(O)cc2)[C@H](O)[C@@H](O)[C@@H]1O [E−1, Arbutin] |  |  |  |  |  | 100 µM | 83.1% | 86.4% | 87.1% | 108% | 102% |  |  |  | 
Oc1cc(O)c2c(c1)OC(c1ccc(O)c(O)c1)C(O)C2 (stereo not shown) [E−2, Catechin] | 101.1% | 102.5% | 109.8% | 104.9% | 114.0% | 100 µM |  |  |  |  |  |  |  |  | 
CC[C@@H](C(=O)[C@@H](C)[C@@H](O)[C@H](C)CCc1ccc(C)c(O)c1C(=O)O)[C@H]1O[C@](CC)([C@H]2CC[C@](O)(CC)[C@H](C)O2)C[C@@H]1C [lasalocid, reference compound] |  |  |  |  |  | 1 µM | 107% | 110% | 54.3% | 1.1% | 0.4% |  | higher than 10 μM |  | 
C[C@H]1[C@H](C)CC[C@]2(C)CC[C@]3(C)C(=CC[C@@H]4[C@@]5(C)CC[C@H](O)C(C)(C)[C@@H]5CC[C@]43C)[C@H]12 [α-amyrin, reference compound] |  |  |  |  |  |  |  |  |  |  |  |  |  |  | did not significantly reduce
CC1(C)CC[C@]2(C)CC[C@]3(C)C(=CC[C@@H]4[C@@]5(C)CC[C@H](O)C(C)(C)[C@@H]5CC[C@]43C)[C@@H]2C1 [β-amyrin, reference compound] |  |  |  |  |  |  |  |  |  |  |  |  |  |  | did not significantly reduce
